# Screening results as filed in PubChem BioAssay.
# MPTP inh – permeability transition pore inhibition | hit rate 1.4% among 360,000 | inhibition, % at 10 µM | isolated mouse mitochondria, Ca2+ swelling absorbance, 30 min;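 active = inhibition of 50% or more, scaled per plate between neutral and stimulator controls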;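 note: 0% = DMSO wells given calcium and 100% = 1 mM EGTA wells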
# T cruzi inh – T. cruzi replication inhibition. hit rate 1.4% among 300,000. inhibition, % (concentration not given with the values). AID 1885. T. cruzi beta-gal in NIH3T3, luminescence, 90 h;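 active = mean inhibition across valid replicates above about 55%, limit read from the data; inconclusive = mean below that limit but half or more replicates reach it; inactive = mean below it, under half of replicates reach it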;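 note: signal also drops with host cell toxicity which is not excluded here; 0% = plate median of DMSO wells and 100% = zero luminescence signal; higher percent means less beta-gal luminescence so fewer parasites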
#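 System – NIH/3T3 host cells with β-galactosidase reporter T. cruzi · Doses – single 50 nL compound addition per well in DMSO · Reagent – 5000 T. cruzi trypomastigotes/well · Medium – Low-serum DMEM with 2% FBS · Timing – ≥90 h infection period, 3 h prior cell attachment · Evaluation – parasite load inhibition, % · Technique – GalScreen luminescence, 60 min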
# DTT redox prof – compounds producing H2O2 with reducing agent – biochemical, NIH compound library profiling, artefact control for MLSCN library redox annotation, primary screen; DTT-dependent redox cycling H2O2, phenol red/HRP absorbance; 100% = 100 µM peroxide control, 0% = buffer; activation, % at 10 µM; hit rate 0.03% among 200,000; AID 878;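 active = activation of at least 50% relative to the plate's high and low controls in the primary single-dose screen; inactive = activation below 50%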;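 note: compound incubated with DTT at 0.8 mM final as the reducing agent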
# Hep lipid drop – hepatic lipid droplet formation modulation; AID 1656; inhibition, % at 6.5 µM; hit rate 0.4% among 240,000; AML12 mouse hepatocytes, oleate lipid droplets, BODIPY imaging;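 active = lipid droplet intensity inhibited by at least 50%, with more than 500 cells counted; inconclusive = wells with under 300 cells, treated as cytotoxic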
#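 Assay system: AML12 mouse liver cells | Compound: 6.5 µM single-point dosing | Schedule: Overnight exposure | Technique: Fluorescence imaging, 20x objective, two fields per well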
# L major viab – inhibitors of Leishmania major promastigote growth | AID 1063 | Leishmania major promastigotes, resazurin fluorescence viability | hit rate 9% among 200,000 | inhibition, % at 10 µM; in the data active = inhibition above about 50%;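 note: promastigotes grown with compound for 44 hours at 28 °C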
# Starred values were filed as active, the others as inactive; ? = inconclusive; nt = no result shown. This is one part of a sample in which hits are shown more often than they occur.
SMILES,MPTP inh,T cruzi inh,DTT redox prof,Hep lipid drop,L major viab
COc1cc(C(=O)NCC(=O)NCC2COc3ccccc3O2)cc(OC)c1OC (configuration not stated),-1.0,-12.3,nt,nt,nt
O=C(c1ccc(Cn2c(=S)[nH]c3ccc(N4CCOCC4)cc3c2=O)cc1)N1CCC(N2CCCCC2)CC1,2.2,9.9,-0.1,-4.9,-5.2
CSc1cccc(NC(=S)N2CCC(N(C)C3CCCC3)CC2)c1,0.5,-8.7,0.3,8.3,85.4*
COCCn1c(SCCN2CCCCC2)nc2ccccc2c1=O,-0.1,5.4,1.7,nt,100.2*
N#CC1=C(SCc2ccccc2)NC(=O)CC1c1ccc(O)cc1 (configuration not stated),-1.7,-11.4,-0.7,-2.6,27.5
Fc1ccccc1Cc1noc(CN2CCN(C/C=C/c3ccccc3)CC2)n1,0.2,66.8*,0.8,-23.7,84.7*
NC(=O)C[n+]1cccc2ccccc21,-1.1,-7.5,2.0,nt,-4.8
CC(O)CNCCOc1ccccc1-c1ccccc1 (configuration not stated),11.4,2.1,-1.4,4.5,-1.8
COc1ccc(NS(=O)(=O)c2ccc(N3CCOCC3)c(NC(=O)c3ccc(OC)cc3)c2)cc1,1.9,-5.8,-0.1,4.0,82.2*
O=P(c1ccccc1)(c1ccccc1)N(c1ccccc1)c1ccccc1,3.1,4.1,-0.6,-10.3,64.7*
CCc1nc(C)cn1S(=O)(=O)c1cc(Br)ccc1OC,0.3,1.9,1.4,nt,66.8*
CCN(CC)S(=O)(=O)c1ccc2c(c1)C(=NO)c1cc(S(=O)(=O)N(CC)CC)ccc1-2,38.3,62.9*,0.0,-0.9,24.2
O=C(COC(=O)CNC(=O)c1ccc(Br)o1)Nc1ccccc1OC(F)F,2.9,-7.1,-0.4,3.8,0.1
C/C(=N/Nc1ccnc2cc(Cl)ccc12)c1ccc(N)cc1,6.3,60.2*,nt,nt,nt
CC(=O)Nc1ccc(NC(=O)c2cc(-c3cc(C)cc(C)c3O)n[nH]2)cc1,1.1,6.8,nt,nt,nt
Cc1cc(C)n2nc(C(=O)OCC(=O)NCc3ccc(F)cc3)nc2n1,-1.0,nt,nt,nt,nt
O=C(C1=C[C@H](c2ccc3c(c2)OCO3)C[C@H](OCCCCO)O1)N1CCN(Cc2ccc3c(c2)OCO3)CC1,-0.3,29.5,0.1,0.2,51.2*
Cn1ccc2c(/C=C/c3ccc(F)cc3)cc3c(c21)C1CCC3C1 (configuration not stated),1.4,nt,nt,nt,nt
CCCCC(=O)N(Cc1ccc(F)cc1)C1CCS(=O)(=O)C1 (configuration not stated),1.2,-8.5,nt,-20.4,nt
CCCc1cc(-c2nc(-c3ccc(Br)cc3)cs2)ccn1,1.4,-8.8,-0.3,-40.4,60.0*
COC(=O)c1ccccc1S(=O)(=O)NNC(=O)c1nn(C)c(=O)c2ccccc12,-1.5,nt,nt,nt,nt
CN(C)CCN1C(=O)C(=O)/C(=C(/O)c2ccc(S(=O)(=O)N3CCOCC3)cc2)C1c1ccc(F)cc1 (configuration not stated),-1.7,1.9,nt,-12.0,nt
COc1ccc(Nc2nc(-c3cccs3)nc3ccccc23)cc1S(=O)(=O)N1CCOCC1,5.8,54.6*,nt,nt,nt
Cc1ccc([N+](=O)[O-])cc1S(=O)(=O)NCCc1c(C)[nH]c2c(C)cccc12,1.6,-4.4,-0.1,4.6,66.4*
COc1ccc(CN2CC(=O)N(c3ccc(C)c(C)c3)C2=S)cc1OC,0.3,-1.9,0.1,-7.9,51.9*
SMILES,MPTP inh,T cruzi inh,DTT redox prof,Hep lipid drop,L major viab
CCCCOCCCNC(=O)C[C@@H]1C[C@@]2(C(=O)OC)CC(C)(C)CC=C2N(CCc2ccc(OC)c(OC)c2)C1=O,-0.1,nt,nt,nt,nt
Cc1noc(C)c1C(=O)N1CCCC(C)(C(=O)NS(=O)(=O)C2CC2)C1 (configuration not stated),-0.3,nt,nt,nt,nt
CCOc1ccc(NC(=S)N2CCC(N(C)CCN3CCOCC3)CC2)cc1,1.3,24.5,0.2,-43.0,45.4
Cc1ccc(/C=C/C(=O)NC(=S)Nc2ccccc2C(=O)NC2CCCCC2)cc1,0.7,26.3,-4.0,nt,83.2*
Cn1nnnc1SC1CC(=O)N(c2ccccc2)C1=O (configuration not stated),18.2,65.9*,-1.2,nt,-1.8
CCOc1ccc(C(F)(F)F)cc1NC(=O)COc1ccc(C(F)(F)F)cc1[N+](=O)[O-],-0.4,-3.9,2.0,5.6,-4.1
COc1ccc([C@H]2N[C@]3(CCCN(Cc4ccccc4)C3=O)[C@H]3C(=O)N(C)C(=O)[C@@H]23)cc1,-0.1,nt,nt,nt,nt
O=c1nc(Oc2ccccc2)nc2ncccn12,1.1,nt,nt,nt,nt
CN1CCN(c2ccc(C(=O)c3ccc(Br)cc3)cc2[N+](=O)[O-])CC1,-0.6,52.9,-0.3,-4.2,97.9*
Cc1ccc2nc(-c3cccnc3)c(NC3CCCCC3)n2c1,-2.0,16.0,0.0,8.1,88.1*
COc1ccc2c(c1)SCCC2=O,2.5,-11.7,-1.5,-1.1,-8.3
COc1ccc(/C=C/C(=O)O)cc1COc1cccc(C)c1,-0.4,-21.7,0.3,9.1,-6.3
CCNC(=O)COC(=O)CCC(=O)c1cccs1,-0.2,1.1,-1.2,-0.1,-1.7
COc1cccc(CNC(=O)CN(c2cc(C)cc(C)c2)S(=O)(=O)c2c(C)noc2C)c1,0.6,7.9,-0.8,nt,65.2*
C/C(=N\NC(=S)Nc1ccccc1C)c1cc2ccccc2o1,2.9,58.6*,nt,-7.1,nt
Cc1cc(C)c2c(N)c(C(=O)C(C)(C)C)sc2n1,0.5,43.5,0.4,-2.3,96.7*
Cc1nn(-c2ccccc2)c(Cl)c1CN(C(=O)CCl)c1cccc2ccccc12,1.5,20.9,0.6,-9.4,98.7*
COc1ccc(C(c2nnnn2C2CCCC2)N2CCC(C)CC2)cc1 (configuration not stated),-0.9,20.9,1.8,-13.1,89.7*
CCCCN1C(=O)c2ccc(C(=O)NC3(C)CCS(=O)(=O)C3)cc2C1=O (configuration not stated),-2.0,nt,nt,nt,nt
CC(C)(C)c1cc(NC(=O)CSc2nncs2)n(-c2ccccc2)n1,0.6,10.7,-0.8,-2.4,55.0*
CCOC(=O)c1c(C)[nH]c(C)c1C(=O)COC(=O)c1ccc(Cl)nc1,0.4,nt,nt,nt,nt
CCN(CC)CCN(C(=O)CN1C(=O)c2ccccc2C1=O)c1nc2cc3c(cc2s1)OCO3,0.5,57.4*,nt,-16.1,nt
CC(C)(C)c1ccc(NC(=O)COC(=O)C2(C)CC2(Cl)Cl)cc1 (configuration not stated),8.7,29.0,0.1,-2.8,10.1
COc1ccc(CN2CCN(c3cccc(C)c3C)CC2)cc1OC,2.4,-22.4,0.4,-8.2,81.0*
C/C(CC(=O)Nc1ccc(N(C)C)cc1)=N\NC(=O)Cc1csc(N)n1,-0.5,4.2,-0.2,-8.1,75.3*
O=C(N/N=C1\CCCc2ccccc21)c1ccc([N+](=O)[O-])cc1Cl,0.4,14.3,3.0,nt,93.6*
N#Cc1c(N2CCN(C(=O)c3ccco3)CC2)nc(-c2ccccc2)c2c1CCCC2,-0.9,60.6*,0.2,nt,36.2
C=CC[n+]1c(-c2ccc(C)cc2)csc1Nc1ccc(NC(C)=O)cc1,-0.6,2.0,-1.2,-20.3,-5.5
COc1cc(/C=C/C(=O)c2ccc(C)c([N+](=O)[O-])c2)cc(OC)c1O,5.9,-23.7,2.9,8.6,79.4*
